Data set [1] deals with NCI-H661. As to the kind of experiment: Induction of apoptosis in human NCI-H661 cells assessed as early apoptotic cells at 20 uM after 24 hrs by Annexin V/FITC-staining based FACS analysis (reference value: 5%). Type of data set: functional.
The target of data set [2] is T1, Tyrosine-protein phosphatase non-receptor type 11 (Homo sapiens, UniProt Q06124).
T1 sequence (Q06124 whole entry): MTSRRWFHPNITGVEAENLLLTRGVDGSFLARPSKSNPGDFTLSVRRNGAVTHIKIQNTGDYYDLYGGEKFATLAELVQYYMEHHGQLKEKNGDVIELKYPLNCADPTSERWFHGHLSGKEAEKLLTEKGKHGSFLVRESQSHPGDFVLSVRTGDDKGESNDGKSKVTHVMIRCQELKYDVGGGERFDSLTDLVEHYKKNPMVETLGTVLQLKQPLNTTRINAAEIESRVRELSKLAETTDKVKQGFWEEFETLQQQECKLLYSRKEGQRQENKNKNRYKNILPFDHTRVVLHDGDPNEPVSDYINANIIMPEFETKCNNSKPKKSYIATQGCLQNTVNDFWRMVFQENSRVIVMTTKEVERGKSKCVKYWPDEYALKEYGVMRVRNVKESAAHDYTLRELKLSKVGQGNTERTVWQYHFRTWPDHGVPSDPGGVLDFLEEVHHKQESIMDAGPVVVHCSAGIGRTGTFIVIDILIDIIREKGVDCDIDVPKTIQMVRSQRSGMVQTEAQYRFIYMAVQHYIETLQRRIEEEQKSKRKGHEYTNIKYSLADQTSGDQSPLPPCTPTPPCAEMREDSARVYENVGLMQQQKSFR
The data set can be described thus: Inhibition of recombinant full length human GST-tagged SHP2 PTP domain using phospho-peptide as substrate pre-incubated for 30 mins before substrate addition and measured after 30 mins.

Data set [3] has as its system NCI-H661. The data set can be described thus: Induction of apoptosis in human NCI-H661 cells assessed as necrotic cells at 10 uM after 24 hrs by Annexin V/FITC-staining based FACS analysis (reference value: 4.6%). The format is functional. On the technique in general: In flow cytometry, cells or beads pass a laser one at a time.
Data set [4] addresses Tyrosine-protein phosphatase non-receptor type 6 (Homo sapiens, UniProt P29350). The data set can be described thus: Inhibition of wild type recombinant human SHP1 using H-Glu-Phe-pTyr-Ala-Glu-Val-Gly-Arg-Ser-Pro-Pro-Asp-Pro-Ala-Lys as substrate preincubated for 30 mins followed by substrate addition and measured after 30 mins by Malachite Green-reagent based assay. A digest of the protocol: (§1)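 Full-length SHP2 or SHP1 (0.1 µg) preincubated with compound 30 min at room temperature in 25 mM Tris-HCl pH 7.4, 50 mM NaCl, 5 mM DTT, 2.5 mM EDTA. Phospho-peptide substrate added to 50 µM final; 30 min at 30 °C. Released phosphate read by Malachite Green at OD620. IC50 from six concentrations; three experiments.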

For data set [5], the target named is T1, Tyrosine-protein phosphatase non-receptor type 11. As to the kind of experiment: Binding affinity to full length wild type His-tagged SHP2 (unknown origin) by MST assay. Summed up: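 His-tagged SHP2 (200 nM) in 50 mM Tris-HCl pH 8.0, 10 mM NaCl, 0.005% Tween 20, labelled with red-tris-NTA dye. Mixed 1:1 with a 15-step 2-fold dilution series from 600 µM made in PBS/0.005% Tween 20. MST run at 50% power with red filter; one-site fit gives Kd. Mean ± SD of three experiments.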

The test system of data set [6] is NCI-H661. The data set can be described thus: Induction of apoptosis in human NCI-H661 cells assessed as late apoptotic cells at 20 uM after 24 hrs by Annexin V/FITC-staining based FACS analysis (reference value: 3.5%). The format is functional.
Data set [7] deals with NCI-H661. As to the kind of experiment: Induction of apoptosis in human NCI-H661 cells assessed as late apoptotic cells at 10 uM after 24 hrs by Annexin V/FITC-staining based FACS analysis (reference value: 3.5%). Type of data set: functional.
Data set [8] deals with NCI-H661. The data set can be described thus: Induction of apoptosis in human NCI-H661 cells assessed as necrotic cells at 20 uM after 24 hrs by Annexin V/FITC-staining based FACS analysis (reference value: 4.6%). The format is functional.
The subject of the next data set is MEF. The data set can be described thus: Growth inhibition of PTPN11-depleted MEF at 6 uM after 24 to 72 hrs by cell proliferation-based assay. The following applies: mouse. A digest of the protocol: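 Ptpn11 fl/fl and Ptpn11 +/+ MEFs, both Ade-Cre+, infected with adeno-Cre, then given 6 µM compound or DMSO. Growth measured at 24, 48 and 72 h by One Solution proliferation assay. SHP2 loss confirmed by immunoblot. Triplicates from one of three experiments.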

For data set [9], the system named is NCI-H661. As to the kind of experiment: Induction of apoptosis in human NCI-H661 cells assessed as viable cells at 10 uM after 24 hrs by Annexin V/FITC-staining based FACS analysis (reference value: 86.9%). The format is functional. The following applies: NCI-H661, 24 h, read-out: Activity.
Data set [10] has as its target T1, Tyrosine-protein phosphatase non-receptor type 11. The data set can be described thus: Inhibition of wild type recombinant human SHP2 using H-Glu-Phe-pTyr-Ala-Glu-Val-Gly-Arg-Ser-Pro-Pro-Asp-Pro-Ala-Lys as substrate preincubated for 30 mins followed by substrate addition and measured after 30 mins by Malachite Green-reagent based assay. Summed up: as §1
For data set [11], the target named is Tyrosine-protein phosphatase non-receptor type 11 (Homo sapiens, UniProt Q06124, E76K). The data set can be described thus: Inhibition of recombinant full length human GST-tagged SHP2 E76K mutant using phospho-peptide as substrate pre-incubated for 30 mins before substrate addition and measured after 30 mins.
Sequence of Tyrosine-protein phosphatase non-receptor type 11 (Homo sapiens, UniProt Q06124, E76K) (Q06124 as listed by the source E76K): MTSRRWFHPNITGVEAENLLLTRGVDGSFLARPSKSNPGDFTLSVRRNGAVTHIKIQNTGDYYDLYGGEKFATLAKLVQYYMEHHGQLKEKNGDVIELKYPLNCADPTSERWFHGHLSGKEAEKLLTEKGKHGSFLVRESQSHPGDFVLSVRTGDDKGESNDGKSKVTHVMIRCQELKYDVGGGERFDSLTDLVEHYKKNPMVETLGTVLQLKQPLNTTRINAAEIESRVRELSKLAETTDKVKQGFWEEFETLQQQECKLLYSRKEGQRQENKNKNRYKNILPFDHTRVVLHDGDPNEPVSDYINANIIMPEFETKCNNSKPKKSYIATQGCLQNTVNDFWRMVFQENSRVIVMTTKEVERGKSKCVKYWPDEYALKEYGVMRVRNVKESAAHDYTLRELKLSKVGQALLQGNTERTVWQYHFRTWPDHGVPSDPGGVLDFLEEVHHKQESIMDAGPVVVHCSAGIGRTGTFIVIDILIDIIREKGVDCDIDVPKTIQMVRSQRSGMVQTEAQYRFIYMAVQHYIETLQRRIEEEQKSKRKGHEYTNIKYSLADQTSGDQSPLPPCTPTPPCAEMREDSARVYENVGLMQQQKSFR
For data set [12], the system named is NCI-H661. As to the kind of experiment: Induction of apoptosis in human NCI-H661 cells assessed as viable cells at 20 uM after 24 hrs by Annexin V/FITC-staining based FACS analysis (reference value: 86.9%). The format is functional. The following applies: NCI-H661, 24 h, read-out: Activity.
Data set [13] relates to NCI-H661. As to the kind of experiment: Induction of apoptosis in human NCI-H661 cells assessed as early apoptotic cells at 10 uM after 24 hrs by Annexin V/FITC-staining based FACS analysis (reference value: 5%). Type of data set: functional.

Sequence of Tyrosine-protein phosphatase non-receptor type 6 (P29350 whole entry): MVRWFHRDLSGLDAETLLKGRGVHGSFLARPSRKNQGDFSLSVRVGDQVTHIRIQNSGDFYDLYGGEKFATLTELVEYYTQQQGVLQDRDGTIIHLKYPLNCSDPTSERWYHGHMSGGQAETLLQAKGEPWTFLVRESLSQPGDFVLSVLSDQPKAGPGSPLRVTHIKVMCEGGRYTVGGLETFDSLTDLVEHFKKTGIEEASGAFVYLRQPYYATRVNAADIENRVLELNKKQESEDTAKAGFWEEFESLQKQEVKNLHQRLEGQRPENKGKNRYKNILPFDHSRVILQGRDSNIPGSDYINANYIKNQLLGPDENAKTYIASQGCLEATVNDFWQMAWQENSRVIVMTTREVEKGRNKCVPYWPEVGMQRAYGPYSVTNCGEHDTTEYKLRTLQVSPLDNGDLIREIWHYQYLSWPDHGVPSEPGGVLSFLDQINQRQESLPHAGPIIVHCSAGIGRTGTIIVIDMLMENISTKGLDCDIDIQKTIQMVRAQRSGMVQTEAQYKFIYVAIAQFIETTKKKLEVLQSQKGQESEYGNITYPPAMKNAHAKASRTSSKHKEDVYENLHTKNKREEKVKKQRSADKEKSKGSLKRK

The IC50 is the concentration needed to halve the response being measured. One may read the Kd as the constant that tells how readily two partners part at equilibrium. The low end stands for higher affinity, the high end for lower affinity. Consider `CCOc1cc(O)c(C(=O)/C=C/c2ccc(Cl)cc2Cl)cc1CN1CCC=C(n2c(=O)[nH]c3ccccc32)C1`, for which the Activity in the data set on NCI-H661 [1] is 12.6%; with NCI-H661 [3], 6.2%; with NCI-H661 [6] it was 21%; in the data set with NCI-H661 [7], 7.3%; with NCI-H661 [8], 8.9%; with MEF, “Non-Toxic”. The Activity with NCI-H661 [13] is on record as 9.7%. For the same compound, the IC50 in [2] came out at 20.9 µM; in [4], 72.7 µM; in data set [10] it was 9.8 µM; in data set [11], 7.67 µM. In data set [5], this compound gave a Kd of 69 µM. Besides, the viability at 10 µM in the data set on NCI-H661 [9] is 76.8%. Besides, the viability at 20 µM with NCI-H661 [12] was 57.6%.

These data come from ChEMBL document CHEMBL4422612, “Small Molecule Inhibitor that Stabilizes the Autoinhibited Conformation of the Oncogenic Tyrosine Phosphatase SHP2” (J Med Chem, 2019).
